procasp7 counter: procaspase-7 activators, primary screen, counter-screen for procaspase-3 activator project, biochemical, absorbance, HTS, human; recombinant procaspase-7, Ac-DEVD-pNA absorbance 405 nm; D23A/D198A/D206A triple mutant, cannot self-cleave; scale: DMSO 0, 5 µM enzyme 100; activation, % at 8.5 µM; 330,000 tested, 0.093% active; AID 463210, 2010;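 active = percent activation above the screen-wide mean plus 3 SD, cut at about 25% in these data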
Target sequence (P55210 whole entry D23A/D198A/D206A): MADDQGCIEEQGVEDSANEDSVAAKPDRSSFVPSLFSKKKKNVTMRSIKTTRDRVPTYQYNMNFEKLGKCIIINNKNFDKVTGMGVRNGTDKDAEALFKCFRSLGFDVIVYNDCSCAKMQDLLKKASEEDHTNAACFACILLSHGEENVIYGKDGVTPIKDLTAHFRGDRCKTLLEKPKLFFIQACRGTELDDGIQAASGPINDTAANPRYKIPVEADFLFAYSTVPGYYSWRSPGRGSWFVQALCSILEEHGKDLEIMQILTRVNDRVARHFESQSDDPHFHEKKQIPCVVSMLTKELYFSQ
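Test system: Procaspase-7 triple mutant (PC-7 D3A). Also added: Ac-DEVD-pNA substrate, 400 µM as added. Schedule: 1 h enzyme–compound preincubation and 2 h substrate reaction, both 25 °C. Signal: p-Nitroaniline absorbance at 405 nm, read at 0 and 120 min. Control set: low DMSO alone, high DMSO plus 5 µM PC-7.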
MsrA act: bovine MsrA enzyme activators, primary screen, biochemical, absorbance, HTS. Methionine sulfoxide reductase A (Bos taurus). purified bovine MsrA, absorbance read-out. activation, % at 10.6 µM. 360,000 tested, 0.3% active; in the data active = activation above about 7.5%;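 note: 0% = vehicle and 100% = reference activator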
Tb MetRS inh: T. brucei MetRS inhibitors, primary screen, biochemical, luminescence; 360,000 tested, 0.4% active; methionyl-tRNA synthetase (Trypanosoma brucei brucei); purified T. brucei MetRS, ATP depletion, Kinase-Glo luminescence; inhibition, % at 11.9 µM; AID 624268, 2012;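 active = inhibition above a per-plate cutoff of the control wells' mean inhibition plus 3 SD, cut at about 5.5% in these data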;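 note: 0% = DMSO wells median and 100% = median of wells with control inhibitor compound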
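Dosing: 11.9 µM compound single dose, 0.9% DMSO; Assay system: purified T. brucei MetRS enzyme; Measured by: Kinase-Glo luciferase luminescence reporting remaining unconsumed ATP; Schedule: 15 min plus 2 h at 25 °C.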
MsrA inh: bovine MsrA enzyme inhibitors, primary screen, biochemical, absorbance, HTS; 360,000 tested, 0.75% active; inhibition, % at 15.5 µM; purified bovine MsrA, absorbance read-out; AID 651718, 2012; Methionine sulfoxide reductase A (Bos taurus); in the data active = inhibition above about 4.5%;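 note: 0% = vehicle wells with enzyme and 100% = reference inhibitor wells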
procasp3 activ: activators of human procaspase-3 D3A mutant, primary screen, biochemical, absorbance, PC-3 D3A mutant, single concentration | 330,000 tested, 0.11% active | Caspase-3 (Homo sapiens), P42574 | activation, % at 8.5 µM | recombinant procaspase-3 D3A, Ac-DEVD-pNA absorbance 405 nm;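 active = activation above the mean of all tested compounds plus 3 SD, cut at about 21% in these data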;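 note: 0% = DMSO alone and 100% = DMSO wells spiked with extra 5 µM PC-3 D3A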
Target sequence (P42574 whole entry D9A/D28A/D175A): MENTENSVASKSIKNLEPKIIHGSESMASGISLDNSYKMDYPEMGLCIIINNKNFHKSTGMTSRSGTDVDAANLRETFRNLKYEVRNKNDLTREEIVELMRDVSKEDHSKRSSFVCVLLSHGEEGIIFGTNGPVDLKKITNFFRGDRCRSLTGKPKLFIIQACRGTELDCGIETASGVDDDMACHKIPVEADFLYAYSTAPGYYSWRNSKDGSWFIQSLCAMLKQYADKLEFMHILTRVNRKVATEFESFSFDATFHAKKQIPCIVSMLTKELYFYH
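assay system = Procaspase-3 D3A mutant | signal = absorbance at 405 nm, 0 and 120 min | times = 1 h preincubation plus 2 h reaction at 25 °C | repeats = single replicate | read-out = % activation between DMSO and enzyme-spiked controls | medium = Zinc-free HEPES saline buffer with Triton X-100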
MsrA activ conf: bovine MsrA activators, retest, confirmation, biochemical, absorbance, HTS. purified bovine MsrA, absorbance read-out. shares compounds with MsrA act. activation, % at 10.6 µM. 1,000 tested, 12% active; in the data active = activation above about 4%;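 note: enzyme coupled to thioredoxin and thioredoxin reductase with NADPH; 0% = vehicle wells and 100% = reference activator wells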
Numbers without * were called inactive; / = no result given. This is a sample that favours compounds with a hit; in the whole collection about 1.5% have one here.

SMILES	procasp7 counter	MsrA act	Tb MetRS inh	MsrA inh	procasp3 activ	MsrA activ conf
O=c1c2cc(F)ccc2sn1-c1ccccc1	-30.8	15.0*	-0.2	0.3	-20.9	9.8*
O=C(COc1ccccc1Cl)c1ccc2c(c1)CCCC2	2.0	8.3*	-0.1	-1.5	4.3	-2.5
CCN1CCN(Cc2ccc(NC(=O)c3ccc(C)c(NC(=O)C4=NN(c5ccccc5)C(=O)C4)c3)cc2C(F)(F)F)CC1	-3.0	-4.3	-1.2	0.9	6.3	/
CC(=O)c1c(C)oc2c1C(=O)c1ccccc1C2=O	3.5	2.5	-0.3	0.1	-1.4	/
Cc1[nH]c(C)c2c(=O)n(Cc3ccc(Cl)cc3)ncc12	9.2	14.2*	0.1	0.1	10.7	-0.6
CCOc1ccc(CNc2nc3ccccc3n2CCN2CCOCC2)cc1	8.8	-8.4	1.0	1.2	5.0	/
Cc1ccccc1OCc1nnc(SCC(=O)NCc2ccccc2)n1C	4.7	-1.2	-0.1	-0.1	5.9	/
CCc1c(Cc2ccccc2)ncn1CCc1ccccc1OC	/	/	/	0.0	/	/
Cc1cccc(N=C2NC(=O)c3cc([N+](=O)[O-])ccc32)c1	-1.5	7.8*	-0.1	-0.9	10.5	3.5
COC(=O)C1=C(C)N(Cc2ccccc2C(F)(F)F)C(=NCc2ccc3c(c2)OCO3)NC1c1cccc(C(F)(F)F)c1 (centres undefined)	/	/	/	-0.7	/	/
COC(=O)C1=C(C)N(Cc2ccc(C(F)(F)F)cc2)C(=NCC2CC2)NC1c1ccccc1C(F)(F)F (centres undefined)	/	/	/	-1.7	/	/
CCOC(=O)[C@H]1[C@H]2COc3ccc(OC)cc3[C@@H]2N2C(=O)CN(Cc3ccc(C)cc3)C(=O)[C@@]12C	16.5	14.0*	0.7	0.2	-6.1	0.2
CCOC(=O)c1ccc(N2C(=O)Cc3ccccc3C2=O)cc1	-4.9	-3.7	-0.2	-0.5	-6.4	/
Cc1cc2c(nc1C)CCCN2S(=O)(=O)c1ccccc1	/	/	/	1.1	/	/
Nc1ccn([C@@H]2O[C@H](C(=O)N3CCN(C(=O)N4CCCCC4)CC3)[C@@H](O)[C@H]2O)c(=O)n1	/	/	/	0.0	/	/
CCC(=O)N/N=C/c1ccc(-c2ccc([N+](=O)[O-])cc2)o1	-10.1	-9.7	-1.1	2.0	-6.5	/
COc1ccc(N2CCN(Cc3cc4c(cc3O)CCC4)CC2)cc1	7.3	14.2*	-0.4	1.0	-1.4	-0.2
O=C(Nc1nnc([C@H]2C[C@H](O)[C@@H](CO)O2)s1)Nc1ccc(F)cc1F	/	7.8*	0.8	0.1	/	-2.5
CC1=C(C(N)=O)C(c2ccc(Cl)c(Cl)c2)n2ncnc2N1 (centres undefined)	-5.8	7.9*	-0.4	0.5	-5.4	-0.9
CC(C)CNc1nc(=S)nc(N(C)C)[nH]1	-15.8	8.3*	0.7	1.3	-5.5	4.2*
CC(C)CC1NC(=O)N(CC(=O)Nc2ccc3c(c2)OCCO3)C1=O (centres undefined)	2.2	12.6*	-0.2	-1.0	5.6	-3.8
Cc1cc(=O)oc(C)c1C(=O)Nc1cccc2ccccc12	-4.3	-2.2	-0.2	-1.4	-5.3	/
CCOC(=O)C(Oc1ccc2c(-c3ccccc3)cc(=O)oc2c1C)c1ccccc1 (centres undefined)	-9.5	8.0*	-0.4	-0.4	-3.9	0.4
O=S(=O)(c1ccccc1)N1CCCc2nc(-c3ccc(Br)cc3)ccc21	/	/	/	1.5	/	/
COC(=O)C1=C(C)N(C)C(=NCc2cc(OC)c(OC)c(OC)c2)NC1c1cccc(Cl)c1 (centres undefined)	/	/	/	-0.6	/	/
SMILES	procasp7 counter	MsrA act	Tb MetRS inh	MsrA inh	procasp3 activ	MsrA activ conf
CCCN1CCN(C(=O)CS(=O)(=O)Cc2nc(-c3cccc(OC)c3)oc2C)CC1	-0.4	9.3*	-0.8	-1.0	2.1	-1.6
Cc1ccccc1-c1cc(C(=O)N/N=C/c2cccnc2)c2ccccc2n1	/	-0.7	2.6	1.3	/	/
COc1ccc(-c2csc(NC(=O)c3ccccc3NS(=O)(=O)c3ccc(F)c(F)c3)n2)cc1	-2.3	14.5*	0.0	1.9	-1.8	-4.3
CC(=O)c1sc(Nc2nc3ccc(F)cc3s2)nc1C	-38.0	7.8*	0.3	-0.2	-66.6	-0.8
CCN1CCN(C(=O)Nc2ccc(Cc3ccc(NC(=O)N4CCN(CC)CC4)cc3)cc2)CC1	-5.9	8.2*	-0.7	0.8	2.7	0.6
Nc1ncnc2c1ncn2[C@@H]1O[C@H](CNCc2ccc(OCc3ccccc3)cc2)[C@@H](O)[C@H]1O	2.5	7.7*	-1.2	1.5	5.4	4.3*
C/C(CC(=O)Nc1ccc(Cl)cc1Cl)=N\NC(=O)c1ccco1	-9.2	8.4*	-0.7	0.0	-0.4	0.2
O=C(ONc1ccc(N=NC(=O)c2ccccc2O)cc1)c1ccccc1	0.3	-3.6	-0.6	-0.1	-0.1	/
COC(=O)C1=C(C)N(Cc2ccccc2C(F)(F)F)C(=NCc2ccccc2C(F)(F)F)NC1c1ccc(F)cc1 (centres undefined)	/	/	/	-0.2	/	/
COc1cccc(CC(=O)OCC(=O)c2cc(OC)c(OC)c(OC)c2)c1	2.4	8.7*	-0.3	-0.8	9.3	-2.4
O=C1N=C(N2CCCCC2)S/C1=C\c1ccc(Cl)cc1	-2.1	-3.1	-0.8	1.2	7.1	/
O=C(NCC1CCCCC1)c1cccc([N+](=O)[O-])c1	3.3	0.2	0.1	-0.2	2.8	/
Nc1ccccc1SSc1ccccc1N	-21.9	11.2*	-0.4	0.4	-16.5	3.9
COc1cc(NC(=O)c2ccc(C)cc2)c(OC)cc1NC(=O)CN1CCCCC1	-1.6	-3.1	-0.9	2.3	-3.1	/
CSCc1cc(N(C)c2ccccc2)nc(-c2ccccc2)n1	3.7	-3.4	0.1	1.1	1.5	/
C[C@H](CO)N1C[C@H](C)[C@@H](CN(C)S(C)(=O)=O)OCc2cn(nn2)CCCC1=O	/	/	/	-0.4	/	/
Nc1[nH]c(C(=O)c2ccccc2)c(-c2ccccc2[N+](=O)[O-])c1C(=O)NCCc1c[nH]c2ccccc12	/	/	/	1.5	/	/
CC(C)(O)CN(CCCNC(=S)Nc1ccccc1)C(=S)Nc1ccccc1	/	14.3*	-0.3	-0.3	/	-0.1
CCOc1cccc(C(c2c(C)n(C)n(-c3ccccc3)c2=O)c2c(C)n(C)n(-c3ccccc3)c2=O)c1OC	-5.0	12.9*	-0.4	0.0	10.2	-1.2
COCCNC(=S)N(C)[C@H]1C[C@H]2c3[nH]c4cccc(-c5ccccc5)c4c3CCN2C(=O)[C@H]1[C@H](C)O	/	/	/	-1.6	/	/
Cn1nc(N)nc1N1CCN(c2ccc(F)cc2)CC1	-6.1	8.0*	-0.2	-0.6	1.6	-1.2
COCc1cc(N2CCN(C(=O)OC(C)(C)C)C[C@H]2C)ccc1N1CC[C@@H](O)C1	/	/	/	0.6	/	/
CC(=O)C1=C(C)N(Cc2ccc(Cl)cc2)C(=S)NC1c1ccc(Cl)cc1 (centres undefined)	/	/	/	1.4	/	/
